From ChEMBL document CHEMBL3872255, “Design, synthesis and analgesic/anti-inflammatory evaluation of novel diarylthiazole and diarylimidazole derivatives towards selective COX-1 inhibitors with better gastric profile” (Bioorg Med Chem, 2017)
pIC50: −log10 of the molar value. Activity calls are given as the source filed them. The calls are words filed in the database; no cut-off is given here.

Experiments:
[1] = system: Rattus norvegicus; assay: Anti-inflammatory activity against carrageenan-induced paw edema in albino rat assessed as paw thickness at 100 mg/kg, po pretreated for 1 hr followed by carrageenan challenge measured at 3 hrs post carrageenan challenge (reference value: 0.401 +/- 0.019 mm); type: functional
[2] = system: Rattus norvegicus; assay: Anti-inflammatory activity against carrageenan-induced paw edema in albino rat assessed as paw thickness at 100 mg/kg, po pretreated for 1 hr followed by carrageenan challenge measured at 1 hr post carrageenan challenge (reference value: 0.394 +/- 0.220 mm); type: functional
[3] = species: Mus musculus; assay: Analgesic activity in mouse assessed as decrease in number of acetic acid-induced writhing pretreated for 1 hr followed by acetic acid challenge measured between 5 to 20 mins after acetic acid injection; type: functional
Summary of the method: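 Groups of five mice received test compound; 1 h later, 0.6% acetic acid (0.01 ml/g) was injected intraperitoneally. Writhes were counted for 15 min, from minute 5 to 20 after injection. Activity was taken as the reduction in writhing count. Diclofenac 6 mg/kg was the reference. Data are mean ± S.D., N=5, analysed by one-way ANOVA with Dunnett test.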

[4] = system: Rattus norvegicus; assay: Anti-inflammatory activity against carrageenan-induced paw edema in albino rat assessed as paw thickness at 100 mg/kg, po pretreated for 1 hr followed by carrageenan challenge measured at 7 hrs post carrageenan challenge (reference value: 0.464 +/- 0.023 mm); type: functional
[5] = system: Rattus norvegicus; assay: Anti-inflammatory activity against carrageenan-induced paw edema in albino rat assessed as inhibition of paw edema at 100 mg/kg, po pretreated for 1 hr followed by carrageenan challenge measured after 1 to 7 hrs relative to control; type: functional
[6] = target: T1, Prostaglandin G/H synthase 1 (Ovis aries, UniProt P05979); assay: Inhibition of ovine COX-1 assessed as reduction in oxidation of TMPD using arachidonic acid as substrate preincubated for 5 mins followed by substrate and TMPD addition measured after 5 mins by colorimetric assay
T1 sequence (P05979 whole entry): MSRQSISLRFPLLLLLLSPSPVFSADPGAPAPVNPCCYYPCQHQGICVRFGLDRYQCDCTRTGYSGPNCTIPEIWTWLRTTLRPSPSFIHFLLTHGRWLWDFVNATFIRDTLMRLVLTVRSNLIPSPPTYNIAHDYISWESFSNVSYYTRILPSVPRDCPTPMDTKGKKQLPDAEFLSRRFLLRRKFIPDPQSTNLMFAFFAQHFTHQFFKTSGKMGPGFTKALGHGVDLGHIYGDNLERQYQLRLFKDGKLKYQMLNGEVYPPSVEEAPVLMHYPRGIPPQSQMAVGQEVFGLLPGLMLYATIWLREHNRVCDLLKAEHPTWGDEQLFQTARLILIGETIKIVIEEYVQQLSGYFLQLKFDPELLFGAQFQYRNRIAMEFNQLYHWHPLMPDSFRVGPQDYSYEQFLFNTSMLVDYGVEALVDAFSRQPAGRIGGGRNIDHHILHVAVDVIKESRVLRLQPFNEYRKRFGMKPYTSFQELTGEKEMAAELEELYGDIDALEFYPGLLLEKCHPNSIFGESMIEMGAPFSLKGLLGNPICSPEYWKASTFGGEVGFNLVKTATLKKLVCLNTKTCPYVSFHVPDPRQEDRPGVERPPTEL

[7] = Ulcerogenic effect in albino rat assessed as ulcer index […], po administered 2 to 3 days; type: toxicity, organism-based; details: in vivo
Summary of the method: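 Rats were fasted 2 h, fed 2 h, then fasted 20 h, with further doses on days 2 and 3. Stomachs were rinsed in 0.9% saline and lesions scored 0-4. Ulcer index = %incidence/10 + average severity + average ulcer number.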

[8] = system: Rattus norvegicus; assay: Anti-inflammatory activity against carrageenan-induced paw edema in albino rat assessed as inhibition of paw edema at 60 mg/kg, po pretreated for 1 hr followed by carrageenan challenge measured after 1 to 7 hrs relative to control; type: functional
[9] = system: Rattus norvegicus; assay: Anti-inflammatory activity against carrageenan-induced paw edema in albino rat assessed as paw thickness at 60 mg/kg, po pretreated for 1 hr followed by carrageenan challenge measured at 3 hrs post carrageenan challenge (reference value: 0.401 +/- 0.019 mm); type: functional
[10] = system: Rattus norvegicus; assay: Anti-inflammatory activity against carrageenan-induced paw edema in albino rat assessed as paw thickness at 60 mg/kg, po pretreated for 1 hr followed by carrageenan challenge measured at 7 hrs post carrageenan challenge (reference value: 0.464 +/- 0.023 mm); type: functional
[11] = species: Mus musculus; assay: Analgesic activity in mouse assessed as number of acetic acid-induced writhing pretreated for 1 hr followed by acetic acid challenge measured between 5 to 20 mins after acetic acid injection; type: functional
Summary of the method: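 Groups of five mice. Test compound given 1 h before i.p. injection of 0.6% acetic acid, 0.01 ml/g. Writhing movements counted for 15 min, from the 5th to the 20th min after injection. Diclofenac 6 mg/kg served as reference. Activity is taken as the reduction in number of writhings; mean ± S.D., N=5.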

[12] = system: Rattus norvegicus; assay: Anti-inflammatory activity against carrageenan-induced paw edema in albino rat assessed as paw thickness at 60 mg/kg, po pretreated for 1 hr followed by carrageenan challenge measured at 1 hr post carrageenan challenge (reference value: 0.394 +/- 0.220 mm); type: functional

Row | SMILES | Activity [1] | Activity [2] | Activity [3] | Activity [4] | inhibition in vivo at 100 mg/kg [5] | pIC50 [6] | UI [7] | inhibition in vivo at 60 mg/kg [8] | Activity [9] | Activity [10] | Activity [11] | Activity [12]
1 | CN1CCN(C(=O)CNc2nc(-c3ccccc3)c(-c3ccccc3)s2)CC1 | 0.197 mm | 0.173 mm | Active | 0.205 mm | 54.3% | 5.52 |  |  |  |  |  | 
2 | COc1ccc2c(c1)c(CC(=O)O)c(C)n2C(=O)c1ccc(Cl)cc1 [INDOMETHACIN] |  |  |  |  |  |  | 19.5 |  |  |  |  | 
3 | COc1ccc(-c2ncn(CC(=O)N3CCOCC3)c2-c2ccc(OC)cc2)cc1 | 0.159 mm | 0.146 mm | Active | 0.19 mm | 60.8% | 5.29 |  |  |  |  |  | 
4 | O=C(O)Cc1ccccc1Nc1c(Cl)cccc1Cl [DICLOFENAC] |  |  |  |  |  |  |  | 84.5% | 0.06 mm | 0.04 mm | 24 | 0.09 mm
5 | O=C(CNc1nc(-c2ccccc2)c(-c2ccccc2)s1)N1CCCCC1 |  |  |  |  |  | 5.10 |  |  |  |  |  | 
6 | COc1ccc(-c2ncn(CC(=O)N3CCN(C)CC3)c2-c2ccc(OC)cc2)cc1 | 0.191 mm | 0.17 mm | Active | 0.152 mm | 58.8% | 5.51 |  |  |  |  |  | 
7 | O=C(O)CNc1nc(-c2ccccc2)c(-c2ccccc2)s1 | 0.185 mm | 0.166 mm |  | 0.231 mm | 54% | 6.38 | 9.39 |  |  |  |  | 
8 | COc1ccc(-c2nc(NCC(=O)O)sc2-c2ccc(OC)cc2)cc1 | 0.213 mm | 0.165 mm |  | 0.251 mm |  | 6.49 | 8.5 |  |  |  | 10.67 - 14.4 | 
9 | O=C(CNc1nc(-c2ccccc2)c(-c2ccccc2)s1)N1CCOCC1 | 0.167 mm | 0.148 mm | Active | 0.192 mm | 59.8% | 5.24 |  |  |  |  |  | 
10 | COc1ccc(-c2ncn(CC(=O)O)c2-c2ccc(OC)cc2)cc1 | 0.18 mm | 0.149 mm |  | 0.215 mm | 57% | 6.27 | 9.75 |  |  |  | 10.67 - 14.4 | 
11 | COc1ccc(-c2nc(NCC(=O)N3CCOCC3)sc2-c2ccc(OC)cc2)cc1 | 0.19 mm | 0.17 mm | Active | 0.213 mm | 54.5% | 5.40 |  |  |  |  |  | 
12 | COc1ccc(-c2nc(NCC(=O)N3CCCCC3)sc2-c2ccc(OC)cc2)cc1 |  |  |  |  |  | 5.22 |  |  |  |  |  | 
13 | COc1ccc(-c2nc(NCC(=O)N3CCN(C)CC3)sc2-c2ccc(OC)cc2)cc1 | 0.163 mm | 0.144 mm | Active | 0.172 mm | 61.9% | 5.57 |  |  |  |  |  | 
14 | O=C(Cn1cnc(-c2ccccc2)c1-c1ccccc1)N1CCCCC1 |  |  |  |  |  | 5.07 |  |  |  |  |  | 
15 | O=C(Cn1cnc(-c2ccccc2)c1-c1ccccc1)N1CCOCC1 | 0.186 mm | 0.166 mm | Active | 0.218 mm | 54.5% | 5.20 |  |  |  |  |  | 
16 | CN1CCN(C(=O)Cn2cnc(-c3ccccc3)c2-c2ccccc2)CC1 | 0.168 mm | 0.147 mm | Active | 0.182 mm | 60.5% | 5.38 |  |  |  |  |  | 
17 | O=C(O)Cn1cnc(-c2ccccc2)c1-c1ccccc1 | 0.189 mm | 0.161 mm |  | 0.235 mm | 53.8% | 6.17 | 13.3 |  |  |  | 10.67 - 14.4 | 
18 | COc1ccc(-c2ncn(CC(=O)N3CCCCC3)c2-c2ccc(OC)cc2)cc1 |  |  |  |  |  | 5.13 |  |  |  |  |  | 
